Data as given in ChEMBL document CHEMBL1151210, “Antioxidative constituents from the leaves of Hypericum styphelioides” (J Nat Prod, 2004).

Key:
[1] = Antioxidant activity assessed as trolox equivalent of free radical scavenging activity by chemiluminescence assay; format: functional
Outline: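 Measures inhibition of p-iodophenol-enhanced chemiluminescence from a horseradish peroxidase/perborate/luminol system. Signal reagent was made by dissolving tablets (luminol, p-iodophenol enhancer, perborate oxidant) in assay buffer. Trolox served as reference antioxidant, and activity is expressed in Trolox-equivalent mM.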

[2] = Antioxidant activity assessed as trolox equivalent of ABTS radical scavenging activity by spectrophotometry; format: functional
Outline: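 ABTS radical monocation, preformed, scavenging read spectrophotometrically. Samples were diluted in MeOH to 0.3, 0.5, 1.0, 1.5 and 2.0 mM. 10 µL of sample or Trolox standard was added to 1.0 mL diluted ABTS, with MeOH as control. % inhibition of A734 vs control was taken 1 min after mixing, in triplicate. Value = Trolox concentration matching the inhibition of 1 mM compound.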

Structure (SMILES) | Activity [1] | Activity [2]
C=C(C)[C@H]1C[C@H](c2c(O)cc3oc4c(O)cccc4c(=O)c3c2O)C(C)(C)C1 | 1.94 mM | 2.92 mM
C=C(C)[C@H]1C[C@H](c2c(O)cc3oc4c(O)c(O)ccc4c(=O)c3c2O)C(C)(C)C1 | 1.78 mM | 2.75 mM
CC(C)=CCC/C(C)=C/Cc1c(O)cc(O)c(C(=O)CC(C)C)c1O | 0.96 mM | 1.1 mM
O=c1c(O)c(-c2ccc(O)c(O)c2)oc2cc(O)cc(O)c12 | 3.09 mM | 3.33 mM
C[C@@H]1O[C@@H](OC[C@H]2O[C@@H](Oc3c(-c4ccc(O)c(O)c4)oc4cc(O)cc(O)c4c3=O)[C@H](O)[C@@H](O)[C@@H]2O)[C@H](O)[C@H](O)[C@H]1O | 2.54 mM | 2.78 mM
O=C(c1ccccc1)c1cc(O)c([C@@H]2O[C@H](CO)[C@@H](O)[C@H](O)[C@H]2O)c(O)c1 | 1.24 mM | 1.93 mM
